Measured values reported in ChEMBL document CHEMBL4257452, “A mini-library system to investigate non-essential residues of lipid-phosphatidylserine (PS) binding peptide-peptoid hybrid PPS1” (Medchemcomm, 2017).
Active and inactive are the calls of the source. The rule behind the calls is not given here. Starred links: 1 amine or outer side, 2 acyl side, 3 side chain; linkers in the order of their positions; H or OH if unused. Positions of bridges follow the written chain, without caps; N, C: chain ends. Non-standard residues stand in square brackets, D forms with d. Residues, ends and D or L forms follow the SMILES beside them. Chains are numbered I, II in the order given. N(3,4-(MeO)2phenethyl)Gly = COc1ccc(CCNCC(=O)O)cc1OC; Gly(N-CH2CH2C6H4-4Cl) = O=C(O)CNCCc1ccc(Cl)cc1; Gly(N-piperonyl) = O=C(O)CNCc1ccc2c(c1)OCO2; N(4-MeOBn)Gly = COc1ccc(CNCC(=O)O)cc1; X11 = Nc1ccc(CN(CC(=O)[*:2])[*:1])cc1; N(CH2CH2NHAc)Gly = CC(=O)NCCNCC(=O)O; X3 = CC(c1ccccc1)N(CC(=O)[*:2])[*:1]; X9 = O=C(CN(CCOc1ccccc1)[*:1])[*:2]; X8 = O=C(CN(CC1CCNCC1)[*:1])[*:2]; X10 = CCC(C)CN(CC(=O)[*:2])[*:1]; NFurfurylGly = O=C(O)CNCc1ccco1; X6 = CCC(C)N(CC(=O)[*:2])[*:1]; NAllylGly = C=CCNCC(=O)O; Nme = COCCNCC(=O)O

Tested on: HCC4017
Experiment: Cytotoxicity against human HCC4017 cells assessed as reduction in cell viability at 20 uM after 24 hrs by MTS assay
Type: functional, cell-based
Procedure, shortened: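 HCC4017 cells (RPMI, 5% FBS) and HBEC-3KT normal lung cells (KSFM with recombinant human EGF and bovine pituitary extract) were plated at 10 000 cells/well in triplicate and left to adhere overnight. They were exposed to 1 or 20 μM compound for 24 h. MTS reagent was then added for 2 h and absorbance read at 490 nm. Viability is % of untreated control wells.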

| Compound | Activity |
| --- | --- |
| CCC(C)CN(CC(=O)NC(CCCCN)C(=O)NC(CCCCN)C(=O)NC(CCSC)C(=O)NCCCCC(NC(=O)C(CCSC)NC(=O)C(CCCCN)NC(=O)C(CCCCN)NC(=O)CN(CC(C)CC)C(=O)CN(Cc1ccc(OC)cc1)C(=O)CN(C(=O)CN(Cc1ccc2c(c1)OCO2)C(=O)CNC(C)c1ccccc1)C(C)c1ccccc1)C(N)=O)C(=O)CN(Cc1ccc(OC)cc1)C(=O)CN(C(=O)CN(Cc1ccc2c(c1)OCO2)C(=O)CNC(C)c1ccccc1)C(C)c1ccccc1 (stereo not drawn) (I: H-[X3][Gly(N-piperonyl)][X3][N(4-MeOBn)Gly][X10]KKMK-NH2 / II: H-[X3][Gly(N-piperonyl)][X3][N(4-MeOBn)Gly][X10]KKM; amide I:9-II:C; configuration not given here) | Active |
| COc1ccc(CN(CC(=O)NC(C(=O)NC(CCCCN)C(=O)NC(CCCCN)C(=O)NC(CCSC)C(=O)NCCCCC(NC(=O)C(CCSC)NC(=O)C(CCCCN)NC(=O)C(CCCCN)NC(=O)C(NC(=O)CN(Cc2ccc(OC)cc2)C(=O)CN(C(=O)CN(Cc2ccc3c(c2)OCO3)C(=O)CNC(C)c2ccccc2)C(C)c2ccccc2)C(C)C)C(N)=O)C(C)C)C(=O)CN(C(=O)CN(Cc2ccc3c(c2)OCO3)C(=O)CNC(C)c2ccccc2)C(C)c2ccccc2)cc1 (stereo not drawn) (I: H-[X3][Gly(N-piperonyl)][X3][N(4-MeOBn)Gly]VKKMK-NH2 / II: H-[X3][Gly(N-piperonyl)][X3][N(4-MeOBn)Gly]VKKM; amide I:9-II:C; configuration not given here) | Active |
| COc1ccc(CN(CC(=O)N(CCc2ccc(Cl)cc2)CC(=O)NC(CCCCN)C(=O)NC(CCCCN)C(=O)NC(CCSC)C(=O)NCCCCC(NC(=O)C(CCSC)NC(=O)C(CCCCN)NC(=O)C(CCCCN)NC(=O)CN(CCc2ccc(Cl)cc2)C(=O)CN(Cc2ccc(OC)cc2)C(=O)CN(C(=O)CN(Cc2ccc3c(c2)OCO3)C(=O)CNC(C)c2ccccc2)C(C)c2ccccc2)C(N)=O)C(=O)CN(C(=O)CN(Cc2ccc3c(c2)OCO3)C(=O)CNC(C)c2ccccc2)C(C)c2ccccc2)cc1 (stereo not drawn) (I: H-[X3][Gly(N-piperonyl)][X3][N(4-MeOBn)Gly][Gly(N-CH2CH2C6H4-4Cl)]KKMK-NH2 / II: H-[X3][Gly(N-piperonyl)][X3][N(4-MeOBn)Gly][Gly(N-CH2CH2C6H4-4Cl)]KKM; amide I:9-II:C; configuration not given here) | Active |
| COc1ccc(CN(CC(=O)N2CCCC2C(=O)NC(CCCCN)C(=O)NC(CCCCN)C(=O)NC(CCSC)C(=O)NCCCCC(NC(=O)C(CCSC)NC(=O)C(CCCCN)NC(=O)C(CCCCN)NC(=O)C2CCCN2C(=O)CN(Cc2ccc(OC)cc2)C(=O)CN(C(=O)CN(Cc2ccc3c(c2)OCO3)C(=O)CNC(C)c2ccccc2)C(C)c2ccccc2)C(N)=O)C(=O)CN(C(=O)CN(Cc2ccc3c(c2)OCO3)C(=O)CNC(C)c2ccccc2)C(C)c2ccccc2)cc1 (stereo not drawn) (I: H-[X3][Gly(N-piperonyl)][X3][N(4-MeOBn)Gly]PKKMK-NH2 / II: H-[X3][Gly(N-piperonyl)][X3][N(4-MeOBn)Gly]PKKM; amide I:9-II:C; configuration not given here) | Active |
| CCC(C)N(CC(=O)NC(CCCCN)C(=O)NC(CCCCN)C(=O)NC(CCSC)C(=O)NCCCCC(NC(=O)C(CCSC)NC(=O)C(CCCCN)NC(=O)C(CCCCN)NC(=O)CN(C(=O)CN(Cc1ccc(OC)cc1)C(=O)CN(C(=O)CN(Cc1ccc2c(c1)OCO2)C(=O)CNC(C)c1ccccc1)C(C)c1ccccc1)C(C)CC)C(N)=O)C(=O)CN(Cc1ccc(OC)cc1)C(=O)CN(C(=O)CN(Cc1ccc2c(c1)OCO2)C(=O)CNC(C)c1ccccc1)C(C)c1ccccc1 (stereo not drawn) (I: H-[X3][Gly(N-piperonyl)][X3][N(4-MeOBn)Gly][X6]KKMK-NH2 / II: H-[X3][Gly(N-piperonyl)][X3][N(4-MeOBn)Gly][X6]KKM; amide I:9-II:C; configuration not given here) | Active |
| COc1ccc(CN(CC(=O)N(CCNC(C)=O)CC(=O)NC(CCCCN)C(=O)NC(CCCCN)C(=O)NC(CCSC)C(=O)NCCCCC(NC(=O)C(CCSC)NC(=O)C(CCCCN)NC(=O)C(CCCCN)NC(=O)CN(CCNC(C)=O)C(=O)CN(Cc2ccc(OC)cc2)C(=O)CN(C(=O)CN(Cc2ccc3c(c2)OCO3)C(=O)CNC(C)c2ccccc2)C(C)c2ccccc2)C(N)=O)C(=O)CN(C(=O)CN(Cc2ccc3c(c2)OCO3)C(=O)CNC(C)c2ccccc2)C(C)c2ccccc2)cc1 (stereo not drawn) (I: H-[X3][Gly(N-piperonyl)][X3][N(4-MeOBn)Gly][N(CH2CH2NHAc)Gly]KKMK-NH2 / II: H-[X3][Gly(N-piperonyl)][X3][N(4-MeOBn)Gly][N(CH2CH2NHAc)Gly]KKM; amide I:9-II:C; configuration not given here) | Active |
| COc1ccc(CN(CC(=O)N(CC(=O)NC(CCCCN)C(=O)NC(CCCCN)C(=O)NC(CCSC)C(=O)NCCCCC(NC(=O)C(CCSC)NC(=O)C(CCCCN)NC(=O)C(CCCCN)NC(=O)CN(Cc2ccco2)C(=O)CN(Cc2ccc(OC)cc2)C(=O)CN(C(=O)CN(Cc2ccc3c(c2)OCO3)C(=O)CNC(C)c2ccccc2)C(C)c2ccccc2)C(N)=O)Cc2ccco2)C(=O)CN(C(=O)CN(Cc2ccc3c(c2)OCO3)C(=O)CNC(C)c2ccccc2)C(C)c2ccccc2)cc1 (stereo not drawn) (I: H-[X3][Gly(N-piperonyl)][X3][N(4-MeOBn)Gly][NFurfurylGly]KKMK-NH2 / II: H-[X3][Gly(N-piperonyl)][X3][N(4-MeOBn)Gly][NFurfurylGly]KKM; amide I:9-II:C; configuration not given here) | Active |
| COc1ccc(CN(CC(=O)N(CC(=O)NC(CCCCN)C(=O)NC(CCCCN)C(=O)NC(CCSC)C(=O)NCCCCC(NC(=O)C(CCSC)NC(=O)C(CCCCN)NC(=O)C(CCCCN)NC(=O)CN(Cc2ccc(N)cc2)C(=O)CN(Cc2ccc(OC)cc2)C(=O)CN(C(=O)CN(Cc2ccc3c(c2)OCO3)C(=O)CNC(C)c2ccccc2)C(C)c2ccccc2)C(N)=O)Cc2ccc(N)cc2)C(=O)CN(C(=O)CN(Cc2ccc3c(c2)OCO3)C(=O)CNC(C)c2ccccc2)C(C)c2ccccc2)cc1 (stereo not drawn) (I: H-[X3][Gly(N-piperonyl)][X3][N(4-MeOBn)Gly][X11]KKMK-NH2 / II: H-[X3][Gly(N-piperonyl)][X3][N(4-MeOBn)Gly][X11]KKM; amide I:9-II:C; configuration not given here) | Active |
| COCCN(CC(=O)NC(CCCCN)C(=O)NC(CCCCN)C(=O)NC(CCSC)C(=O)NCCCCC(NC(=O)C(CCSC)NC(=O)C(CCCCN)NC(=O)C(CCCCN)NC(=O)CN(CCOC)C(=O)CN(Cc1ccc(OC)cc1)C(=O)CN(C(=O)CN(Cc1ccc2c(c1)OCO2)C(=O)CNC(C)c1ccccc1)C(C)c1ccccc1)C(N)=O)C(=O)CN(Cc1ccc(OC)cc1)C(=O)CN(C(=O)CN(Cc1ccc2c(c1)OCO2)C(=O)CNC(C)c1ccccc1)C(C)c1ccccc1 (stereo not drawn) (I: H-[X3][Gly(N-piperonyl)][X3][N(4-MeOBn)Gly][Nme]KKMK-NH2 / II: H-[X3][Gly(N-piperonyl)][X3][N(4-MeOBn)Gly][Nme]KKM; amide I:9-II:C; configuration not given here) | Active |
| C=CCN(CC(=O)NC(CCCCN)C(=O)NC(CCCCN)C(=O)NC(CCSC)C(=O)NCCCCC(NC(=O)C(CCSC)NC(=O)C(CCCCN)NC(=O)C(CCCCN)NC(=O)CN(CC=C)C(=O)CN(Cc1ccc(OC)cc1)C(=O)CN(C(=O)CN(Cc1ccc2c(c1)OCO2)C(=O)CNC(C)c1ccccc1)C(C)c1ccccc1)C(N)=O)C(=O)CN(Cc1ccc(OC)cc1)C(=O)CN(C(=O)CN(Cc1ccc2c(c1)OCO2)C(=O)CNC(C)c1ccccc1)C(C)c1ccccc1 (stereo not drawn) (I: H-[X3][Gly(N-piperonyl)][X3][N(4-MeOBn)Gly][NAllylGly]KKMK-NH2 / II: H-[X3][Gly(N-piperonyl)][X3][N(4-MeOBn)Gly][NAllylGly]KKM; amide I:9-II:C; configuration not given here) | Active |
| COc1ccc(CN(CC(=O)N(CCc2ccc(OC)c(OC)c2)CC(=O)NC(CCCCN)C(=O)NC(CCCCN)C(=O)NC(CCSC)C(=O)NCCCCC(NC(=O)C(CCSC)NC(=O)C(CCCCN)NC(=O)C(CCCCN)NC(=O)CN(CCc2ccc(OC)c(OC)c2)C(=O)CN(Cc2ccc(OC)cc2)C(=O)CN(C(=O)CN(Cc2ccc3c(c2)OCO3)C(=O)CNC(C)c2ccccc2)C(C)c2ccccc2)C(N)=O)C(=O)CN(C(=O)CN(Cc2ccc3c(c2)OCO3)C(=O)CNC(C)c2ccccc2)C(C)c2ccccc2)cc1 (stereo not drawn) (I: H-[X3][Gly(N-piperonyl)][X3][N(4-MeOBn)Gly][N(3,4-(MeO)2phenethyl)Gly]KKMK-NH2 / II: H-[X3][Gly(N-piperonyl)][X3][N(4-MeOBn)Gly][N(3,4-(MeO)2phenethyl)Gly]KKM; amide I:9-II:C; configuration not given here) | Active |
| COc1ccc(CN(CC(=O)N(CC(=O)NC(CCCCN)C(=O)NC(CCCCN)C(=O)NC(CCSC)C(=O)NCCCCC(NC(=O)C(CCSC)NC(=O)C(CCCCN)NC(=O)C(CCCCN)NC(=O)CN(CC2CCNCC2)C(=O)CN(Cc2ccc(OC)cc2)C(=O)CN(C(=O)CN(Cc2ccc3c(c2)OCO3)C(=O)CNC(C)c2ccccc2)C(C)c2ccccc2)C(N)=O)CC2CCNCC2)C(=O)CN(C(=O)CN(Cc2ccc3c(c2)OCO3)C(=O)CNC(C)c2ccccc2)C(C)c2ccccc2)cc1 (stereo not drawn) (I: H-[X3][Gly(N-piperonyl)][X3][N(4-MeOBn)Gly][X8]KKMK-NH2 / II: H-[X3][Gly(N-piperonyl)][X3][N(4-MeOBn)Gly][X8]KKM; amide I:9-II:C; configuration not given here) | Active |
| COc1ccc(CN(CC(=O)N(CCOc2ccccc2)CC(=O)NC(CCCCN)C(=O)NC(CCCCN)C(=O)NC(CCSC)C(=O)NCCCCC(NC(=O)C(CCSC)NC(=O)C(CCCCN)NC(=O)C(CCCCN)NC(=O)CN(CCOc2ccccc2)C(=O)CN(Cc2ccc(OC)cc2)C(=O)CN(C(=O)CN(Cc2ccc3c(c2)OCO3)C(=O)CNC(C)c2ccccc2)C(C)c2ccccc2)C(N)=O)C(=O)CN(C(=O)CN(Cc2ccc3c(c2)OCO3)C(=O)CNC(C)c2ccccc2)C(C)c2ccccc2)cc1 (stereo not drawn) (I: H-[X3][Gly(N-piperonyl)][X3][N(4-MeOBn)Gly][X9]KKMK-NH2 / II: H-[X3][Gly(N-piperonyl)][X3][N(4-MeOBn)Gly][X9]KKM; amide I:9-II:C; configuration not given here) | Active |
